# PMC4183631 (Journal of the American Chemical Society, 2014)
# No end group written: not given here.
# Legend:
# bacteria = settings: cited from earlier work
# S. aureus ATCC 25923 = assay: Antimicrobial activity assay; type: cell-based, Staphylococcus aureus; settings: 20 μM peptide, AMA buffer (10 mM sodium phosphate, 1% TSB, pH 7.4), 1 h, 37 °C, colony counting; n = 3
# How it was run: (§1)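 Strain grown overnight in dextrose-free TSB (37 °C, 16 h), subcultured 1:100 to OD600 ~0.6, washed twice in AMA buffer, set to OD600 0.6, then diluted 1:100. 9 parts culture to 1 part 10× peptide (200 μM stock) or water control; 1 h, 37 °C, 150 rpm. Tenfold dilutions plated on TSB agar, 20 h, 37 °C; 30–200-colony plates counted. Three trials, ≥2 peptide preparations; mean and standard deviation.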
# [1] = test system: L. monocytogenes ATCC 19115; assay: Bacterial agglutination assay; type: cell-based, Listeria monocytogenes; settings: for peptide concentration at which the bacteria were agglutinated: 0–20 μM peptide, 50% MHB pH 7.4, 6 h, OD600
# How it was run: (§2)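 Mid-log bacteria (LB for E. coli, BHI for Listeria), washed, held at OD600 0.25 in 50% MHB pH 7.4. Mixed 9:1 with 10× peptide (50, 100, 200 μM stocks) or water in a cuvette; OD600 read over time. At 6 h, for 20 μM samples, supernatant and agglutinate resuspended in fresh 50% MHB were serially diluted and plated (37 °C; LB agar 15 h, BHI agar 20 h). Three trials; mean ± SD.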
# [2] = test system: S. Typhimurium ATCC 14028; assay: Antimicrobial activity assay; type: cell-based, Salmonella enterica serovar Typhimurium; settings: 20 μM peptide, AMA buffer (10 mM sodium phosphate, 1% TSB, pH 7.4), 1 h, 37 °C, colony counting; n = 3
# How it was run: as §1, with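 “Cells grown” for “Strain grown”, “OD600 0.5,” for “OD600 0.6,”, “diluted 1:250.” for “diluted 1:100.”, “agar, 15” for “agar, 20”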
# [3] = test system: L. monocytogenes ATCC 19115; assay: Antimicrobial activity assay; type: cell-based, Listeria monocytogenes; settings: 20 μM peptide, AMA buffer (10 mM sodium phosphate, 1% TSB, pH 7.4), 1 h, 37 °C, colony counting; n = 3
# How it was run: as §1, with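 “in BHI” for “in dextrose-free TSB”, “OD600 0.5,” for “OD600 0.6,”, “diluted 1:500.” for “diluted 1:100.”, “on BHI” for “on TSB”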
# E. coli ATCC 25922 [4] = assay: Bacterial agglutination assay; type: cell-based, Escherichia coli; settings: for peptide concentration at which the bacteria were agglutinated: 0–20 μM peptide, 50% MHB pH 7.4, 6 h, OD600
# How it was run: as §2
# [5] = Sedimentation velocity analytical ultracentrifugation; type: physicochemical; settings: lowest possible rotor speed (3000 rpm); white coat on the AUC cell
# E. coli ATCC 25922 [6] = assay: Antimicrobial activity assay; type: cell-based, Escherichia coli; settings: 20 μM peptide, AMA buffer (10 mM sodium phosphate, 1% TSB, pH 7.4), 1 h, 37 °C, colony counting; n = 3
# How it was run: as §1, with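 “Cells grown” for “Strain grown”, “OD600 0.5,” for “OD600 0.6,”, “diluted 1:250.” for “diluted 1:100.”, “agar, 15” for “agar, 20”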
# [7] = target: HD6 F29A mutant, oxidized form (human); assay: AUC
# [8] = 20 μM peptide, 6 h, bacterium not given
# [9] = 20 μM peptide, bacterial culture 10^8 CFU/mL in cuvette
# [10] = 20 μM peptide, 6 h, mean ± SDM, n = 3
substance,measurement,setting,value
"AFTCHCRR-SCYSTEYSYGTCTVMGINHRFCCL (bicyclic or more) [HD6, Human α-defensin 6]",antibacterial activity in vitro,bacteria,negligible antibacterial activity
same,antibacterial activity,S. aureus ATCC 25923,neither HD6 nor the mutants exhibit significant antibacterial activity
same,CFU/mL of the resuspension following agitation,[1]; [8],comparable to that of the untreated control
same,log reduction in CFU/mL of the supernatant relative to the bacteria-only control,[1]; [8],ca. 1.3 fold log
same,time for clumps to sediment to the bottom of the cuvette and clarify the medium,[1]; [9],~2 h
same,time to bacterial clumping observed by the eye after mixing,[1]; [9],≤ 5 min
same,antibacterial activity,[2],neither HD6 nor the mutants exhibit significant antibacterial activity
same,antibacterial activity,[3],neither HD6 nor the mutants exhibit significant antibacterial activity
same,CFU/mL of the resuspension following agitation,E. coli ATCC 25922 [4]; [8],comparable to that of the untreated control
same,log reduction in CFU/mL of the supernatant relative to the bacteria-only control,E. coli ATCC 25922 [4]; [8],ca. 1.3 fold log
same,time for clumps to sediment to the bottom of the cuvette and clarify the medium,E. coli ATCC 25922 [4]; [9],~2 h
same,time to bacterial clumping observed by the eye after mixing,E. coli ATCC 25922 [4]; [9],≤ 5 min
same,time within which the peptide sedimented (rapid peptide aggregation),[5],≤ 15 min
same,antibacterial activity,E. coli ATCC 25922 [6],neither HD6 nor the mutants exhibit significant antibacterial activity
"I25T (AFTCHCRRSCYSTEYSYGTCTVMGTNHRFCCL; disulfide (positions not given here); ends not checked; UniProt Q01524 69-100, looked up, variant I25T)",peptide concentration at which the bacteria were agglutinated,[1],≥ 10 µM
same,peptide concentration at which the bacteria were agglutinated,E. coli ATCC 25922 [4],≥ 10 µM
"H27W (AFTCHCRRSCYSTEYSYGTCTVMGINWRFCCL; disulfide (positions not given here); ends not checked; UniProt Q01524 69-100, looked up, variant H27W)",peptide concentration at which the bacteria were agglutinated,[1],≥ 10 µM
same,peptide concentration at which the bacteria were agglutinated,E. coli ATCC 25922 [4],≥ 10 µM
"V22T (AFTCHCRRSCYSTEYSYGTCTTMGINHRFCCL; disulfide (positions not given here); ends not checked; UniProt Q01524 69-100, looked up, variant V22T)",peptide concentration at which the bacteria were agglutinated,[1],≥ 10 µM
same,"CFU/mL reduction of the supernatant, in words",[1]; [10],smaller decrease in CFU/mL for the supernatant
same,peptide concentration at which the bacteria were agglutinated,E. coli ATCC 25922 [4],≥ 10 µM
same,"CFU/mL reduction of the supernatant, in words",E. coli ATCC 25922 [4]; [10],smaller decrease in CFU/mL for the supernatant
"HD6 F29A mutant, oxidized form (peptide)",stoichiometry N,[7],2
"ATCYCRTGRCATRESLSGVCEISGRLYRLCCR (also: bicyclic or more (positions not given here)) [HD5, reference compound]",antibacterial activity in vitro,bacteria,broad-spectrum antibacterial activity
